Data taken from ChEMBL document CHEMBL1124080, “Potential antitumor agents. 55. 6-Phenylphenanthridine-4-carboxamides: a new class of DNA-intercalating antitumor agents” (J Med Chem, 1988).
Where “and” joins values, the source holds several entries; their conditions need not be identical. Equal values may be shown once. Calls of active or inactive are those of the source.

Experiments:
L1210 = assay: Inhibition of growth of murine leukemia (L1210) cells.; type: functional, cell-based; conditions: Mus musculus
In short: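 Murine leukemia L1210 cells grown in culture with drug for 40 h; IC50 taken as the concentration (nM) giving 50% growth inhibition.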

P388 [1] = assay: The percentage increase in lifespan of compound with P388 tumor bearing controls when treated at optimal dose; type: functional, Mus musculus
In short: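 P388 leukemia: 10^6 cells inoculated intraperitoneally. ILSmax is the percentage lifespan increase over tumor-bearing controls at the optimal dose (mg/kg per day). Groups of six; long-term survivors counted at 50 days; values above 20% considered significant.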

P388 [2] = assay: Optimal dose administered intraperitoneally on days 1,5 and 9 after intraperitoneal inoculation of 10e6 P388 leukemia cells in vivo.; type: functional, Mus musculus
In short: (§1)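 Mice inoculated intraperitoneally with 10^6 P388 leukemia cells. Drug given i.p. as a solution in 0.1 mL 30% v/v ethanol/water on days 1, 5 and 9. Optimal dose in mg/kg per day. ILS is the percent increase in lifespan over untreated tumor-bearing controls at that dose; above 20% counted significant. Long-term survival judged at 50 days, groups of six.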

[3] = tested on: poly[d(A-T)] and poly[d(G-C)]; assay: Binding constant for poly[d(A-T)] and poly[d(G-C)] by ethidium bromide displacement
[4] = tested on: Lewis lung carcinoma cell line; assay: The percentage increase in lifespan of compound with Lewis lung carcinoma tumor bearing controls when treated at OD; Not active; type: functional, cell-based; conditions: Mus musculus
[5] = tested on: Lewis lung carcinoma cell line; assay: Optimal dose administered intraperitoneally to mice infected with Lewis lung carcinoma cells(LL) in vivo.; type: functional, Mus musculus
P388 [6] = assay: Optimal dose following i.p. administration on days 1,5 and 9 after inoculation of 10e6 P388 leukemia cells to mice.; type: functional, Mus musculus; in short: as §1
[7] = tested on: Lewis lung carcinoma cell line; assay: Optimal dose administered intraperitoneally to mice infected with Lewis lung carcinoma cells(LL) in vivo; type: functional, Mus musculus
P388 [8] = assay: The percentage increase in lifespan of compound with P388 tumor bearing controls when treated at optimal dose; Not active; type: functional; conditions: Mus musculus; in short: as §1
[9] = tested on: Lewis lung carcinoma cell line; assay: The percentage increase in lifespan of compound with Lewis lung carcinoma tumor bearing controls when treated at OD; type: functional, Mus musculus
In short: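 Lewis lung carcinoma: 10^6 cells inoculated intravenously. ILSmax is the percentage increase in lifespan over tumor-bearing controls at the optimal dose (mg/kg per day). Groups of six; long-term survivors counted at 60 days; values above 40% considered significant.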

[10] = pKa was evaluated; type: physicochemical
In short: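 pKa determined spectrophotometrically in aqueous solution.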

[11] = tested on: Lewis lung carcinoma cell line; assay: OD administered intraperitoneally to mice infected with Lewis lung carcinoma cells(LL) in vivo; type: functional, Mus musculus

Compound	IC50 (L1210)	ILSmax (P388 [1])	OD (P388 [2])	Log K [3]	ILSmax [4]	OD [5]	OD (P388 [6])	OD [7]	ILS max (P388 [8])	ILS max [4]	ILSmax (P388 [8])	ILSmax [9]	pKa [10]	OD [11]
CN(C)CCNC(=O)c1cccc2c1nc(-c1ccc([N+](=O)[O-])cc1)c1ccccc12	540 nM	65%	65 mg/kg/day	6.41 and 6.54	inactive	65 mg/kg/day								
CN(C)CCCCNC(=O)c1cccc2c1ncc1ccccc12.Cl	3290 nM		100 mg/kg/day	5.64 and 5.28										
CN(C)CCCNC(=O)c1cccc2c1ncc1ccccc12.Cl.Cl	3590 nM			5.74 and 5.37			100 mg/kg/day							
CN(C)CCNC(=O)c1cccc2c1nc(-c1cccc(Cl)c1)c1ccccc12.Cl.Cl	66 nM	88%		6.41 and 6.56			65 mg/kg/day	100 mg/kg/day						
CC(=O)Nc1ccc(-c2nc3c(C(=O)NCCN(C)C)cccc3c3ccccc23)cc1	54 nM	22%		6.13 and 6.31	inactive	45 mg/kg/day	30 mg/kg/day							
CN(C)CCNC(=O)c1cccc2c1nc(-c1ccncc1)c1ccccc12.Cl.Cl	14 nM	93%		6.9 and 7	inactive		100 mg/kg/day	100 mg/kg/day						
CN(C)CCCCNC(=O)c1cccc2c1nc(-c1ccccc1)c1ccccc12.Cl.Cl	1060 nM		65 mg/kg/day	6.59 and 6.4	inactive			45 mg/kg/day	inactive					
Br.Br.CN(C)CCNC(=O)c1cccc2c1nc(-c1ccc(O)cc1)c1ccccc12.Cl.Cl	370 nM						65 mg/kg/day	65 mg/kg/day	inactive	inactive				
CN(C)CCCNC(=O)c1cccc2c1nc(-c1ccccc1)c1ccccc12.Cl.Cl	1120 nM	24%		6.5 and 6.11	inactive		45 mg/kg/day	65 mg/kg/day						
CN(C)CCNC(=O)c1cccc2c1nc(-c1ccccc1Cl)c1ccccc12.Cl	2870 nM			6.45 and 6.6			45 mg/kg/day				inactive			
CN(C)CCNC(=O)c1cccc2c1nc(-c1ccccn1)c1ccccc12.Cl	720 nM	20%		5.69 and 5.77			65 mg/kg/day	65 mg/kg/day						
CN(C)CCNC(=O)c1cccc2c1nc(-c1ccc(Br)cc1)c1ccccc12	1010 nM			7.04 and 6.76	inactive	45 mg/kg/day	65 mg/kg/day		inactive					
CN(C)CCNC(=O)c1cccc2c1nc(-c1ccc(F)cc1)c1ccccc12.Cl.Cl	43 nM	63%					20 mg/kg/day	45 mg/kg/day				45%		
CN(C)CCNC(=O)c1cccc2c1nc(-c1ccc(Cl)cc1)c1ccccc12	410 nM	34%		6.26 and 6.24	inactive		45 mg/kg/day	65 mg/kg/day					2.52	
COc1ccc(-c2nc3c(C(=O)NCCN(C)C)cccc3c3ccccc23)cc1.Cl.Cl	500 nM	22%	65 mg/kg/day		inactive	100 mg/kg/day								
CN(C)CCNC(=O)c1cccc2c1nc(-c1ccc(N)cc1)c1ccccc12	130 nM	27%	30 mg/kg/day	6.29 and 6.57	inactive	45 mg/kg/day								
CN(C)CCNC(=O)c1cccc2c1nc(-c1ccc(I)cc1)c1ccccc12.Cl.Cl	2240 nM			7.33 and 7.23	inactive		65 mg/kg/day	65 mg/kg/day			inactive			
CN(C)CCNC(=O)c1cccc2c1nc(-c1ccccc1)c1ccccc12	120 nM	92%		6.26 and 6.33			45 mg/kg/day	65 mg/kg/day				126%	2.75	
CN(C)CCNC(=O)c1cccc2c1ncc1ccccc12.Cl.Cl	2100 nM	73%		5.9 and 5.61			100 mg/kg/day	150 mg/kg/day				117%	2.95	
CN(C)CCNC(=O)c1cccc2c1nc(-c1ccc(NS(C)(=O)=O)cc1)c1ccccc12.Cl.Cl	350 nM			6.24 and 6.36	inactive		30 mg/kg/day				inactive			20 mg/kg/day
CN(C)CCNC(=O)c1cccc2c1nc(-c1cccnc1)c1ccccc12.Cl.Cl.Cl	13 nM	104%		6.35 and 6.21			45 mg/kg/day	65 mg/kg/day				93%		
